Test results published in ChEMBL document CHEMBL1156597, “Structure-activity relationship of kahalalide F synthetic analogues” (J Med Chem, 2008).

What was measured:
DU-145 = assay: Cytotoxicity against human DU145 cells after 48 hrs by SRB assay; type: functional, cell-based; conditions: Homo sapiens, DU-145, 48 h; for CC50: read-out: LC50 (the source's name)
Summary of the method: (§1)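 Cells grown in RPMI 1640 with 10% FBS and penicillin/streptomycin at 37 °C and 5% CO₂, trypsinized, then seeded at 5 × 10³/well. After 18 h drug-free attachment, samples in DMSO/EtOH/PBS (0.5:0.5:99) were added for 48 h continuous exposure. Cells were fixed with cold TCA (1 h, 4 °C) and stained with SRB (10 min). Tris-solubilized stain read at 490 nm. Triplicate wells, mean ± SD; GI₅₀ derived.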

LNCaP = assay: Cytotoxicity against human LNcaP cells after 48 hrs by SRB assay; type: functional; conditions: for CC50: read-out: LC50 (the source's name); summary of the method: as §1
[1] = Cytotoxicity against human IGROV cells after 48 hrs by SRB assay; type: functional; conditions: for CC50: read-out: LC50 (the source's name); summary of the method: as §1
[2] = Cytotoxicity against human IGROV-ET cells after 48 hrs by SRB assay; type: functional; conditions: for CC50: read-out: LC50 (the source's name); summary of the method: as §1
SK-BR-3 = assay: Cytotoxicity against human SKBR3 cells after 48 hrs by SRB assay; type: functional; conditions: SK-BR-3, 48 h; for CC50: read-out: LC50 (the source's name); for GI50: read-out: GI50; summary of the method: as §1
SK-MEL-28 = assay: Cytotoxicity against human SK-MEL-28 cells after 48 hrs by SRB assay; type: functional, cell-based; conditions: Homo sapiens, SK-MEL-28, 48 h; for CC50: read-out: LC50 (the source's name); summary of the method: as §1
A549 = assay: Cytotoxicity against human A549 cells after 48 hrs by SRB assay; type: functional, cell-based; conditions: Homo sapiens, A549, 48 h; summary of the method: as §1
K562 = assay: Cytotoxicity against human K562 cells after 48 hrs by SRB assay; type: functional; conditions: K562, 48 h; for CC50: read-out: LC50 (the source's name); summary of the method: as §1
PANC-1 = assay: Cytotoxicity against human PANC1 cells after 48 hrs by SRB assay; type: functional; conditions: PANC-1, 48 h; for CC50: read-out: LC50 (the source's name); summary of the method: as §1
HT-29 = assay: Cytotoxicity against human HT29 cells after 48 hrs by SRB assay; type: functional, cell-based; conditions: Homo sapiens, HT-29, 48 h; for CC50: read-out: LC50 (the source's name); summary of the method: as §1
LoVo [3] = assay: Cytotoxicity against human LoVo cells after 48 hrs by SRB assay; type: functional; conditions: for CC50: read-out: LC50 (the source's name)
LoVo [4] = assay: Cytotoxicity against human doxorubicin resistant LoVo cells after 48 hrs by SRB assay; type: functional; conditions: for CC50: read-out: LC50 (the source's name); summary of the method: as §1
HeLa = assay: Cytotoxicity against human HeLa cells after 48 hrs by SRB assay; type: functional; conditions: for CC50: read-out: LC50 (the source's name); summary of the method: as §1
[5] = Cytotoxicity against human HeLa-APL cells after 48 hrs by SRB assay; type: functional; summary of the method: as §1

Work on C/C=C1\NC(=O)[C@@H](Cc2ccccc2)NC(=O)[C@H](C(C)C)NC(=O)[C@H]([C@H](C)CC)NC(=O)[C@@H](NC(=O)[C@@H](NC(=O)[C@@H](CCCN)NC(=O)[C@@H]2CCCN2C(=O)[C@@H](NC(=O)[C@H](NC(=O)[C@H](NC(=O)[C@@H](NC(=O)CCCC(C)C)C(C)C)[C@@H](C)O)C(C)C)C(C)C)[C@H](C)CC)[C@H](C)OC(=O)[C@H](C(C)C)NC1=O yielded a CC50 (DU-145) of 10.6 µM, a CC50 (LNCaP) of 4.92 µM and a TGI [1] of 134 µM. It also gave a GI50 ([1]; read-out: GI50) of 161 µM, a CC50 [1] of 72 µM and a CC50 [2] of 2.13 µM. It also gave a CC50 (SK-BR-3) of 1.69 µM, a CC50 (SK-MEL-28) of 1.77 µM and an LC50 (A549) of 1.92 µM. For the same compound, the GI50 (K562) was 2.53 µM, the TGI (K562) was 10.5 µM and the CC50 (K562) was 25.3 µM. For the same compound, the CC50 (PANC-1) was 8.9 µM, the CC50 (HT-29) was 3.79 µM and the CC50 (LoVo [3]) was 5.54 µM. The CC50 (LoVo [4]) was 4.08 µM, the CC50 (HeLa) was 1.91 µM and the LC50 (concentration giving 50% net cell kill) [5] was 2.36 µM.

C/C=C1\NC(=O)[C@H](Cc2ccccc2)NC(=O)[C@@H](C(C)C)NC(=O)[C@@H]([C@H](C)CC)NC(=O)[C@H](NC(=O)[C@H](NC(=O)[C@H](CCCNC(=O)CCCC[C@@H]2SC[C@@H]3NC(=O)N[C@@H]32)NC(=O)[C@H]2CCCN2C(=O)[C@H](NC(=O)[C@@H](NC(=O)[C@@H](NC(=O)[C@H](NC(=O)CCCC(C)C)C(C)C)[C@@H](C)O)C(C)C)C(C)C)[C@H](C)CC)[C@H](C)OC(=O)[C@H](C(C)C)NC1=O showed a GI50 (DU-145) of 0.836 µM, a GI50 (DU-145; read-out: GI50) of 0.854 µM and a CC50 (DU-145) of 0.814 µM. For the same compound, the GI50 (LNCaP) was 0.816 µM, the TGI (LNCaP) was 0.81 µM and the CC50 (LNCaP) was 0.805 µM. It also gave a GI50 [1] of 0.351 µM, a GI50 ([1]; read-out: GI50) of 0.369 µM and a CC50 [1] of 0.342 µM. It also gave a GI50 [2] of 0.488 µM, a GI50 ([2]; read-out: GI50) of 0.618 µM and a CC50 [2] of 0.385 µM. For the same compound, the TGI (SK-BR-3) was 0.267 µM, the GI50 (SK-BR-3) was 0.322 µM and the CC50 (SK-BR-3) was 0.0905 µM. It also gave a GI50 (SK-MEL-28) of 0.974 µM, a GI50 (SK-MEL-28; read-out: GI50) of 0.959 µM and a CC50 (SK-MEL-28) of 0.974 µM. It also gave an LC50 (A549) of 0.128 µM, a CC50 (K562) of 1.68 µM and a GI50 (PANC-1) of 1.99 µM. For the same compound, the TGI (PANC-1) was 2.36 µM, the CC50 (PANC-1) was 2.01 µM and the GI50 (HT-29) was 0.362 µM. It also gave a TGI (HT-29) of 0.316 µM, a CC50 (HT-29) of 0.164 µM and a GI50 (LoVo [3]) of 0.317 µM. The TGI (LoVo [3]) was 0.303 µM, the CC50 (LoVo [3]) was 0.288 µM and the GI50 (LoVo [4]) was 0.328 µM. It also gave a TGI (LoVo [4]) of 0.354 µM, a CC50 (LoVo [4]) of 2.18 µM and a GI50 (HeLa) of 0.382 µM. For the same compound, the TGI (HeLa) was 0.58 µM, the CC50 (HeLa) was 0.716 µM and the GI50 [5] was 0.985 µM. The LC50 (concentration giving 50% net cell kill) [5] was 0.996 µM and the TGI [5] was 0.989 µM.

In the case of C/C=C1\NC(=O)[C@H](Cc2ccccc2)NC(=O)[C@@H](C(C)C)NC(=O)[C@@H]([C@H](C)CC)NC(=O)[C@H](NC(=O)[C@H](NC(=O)[C@H](CCCN)NC(=O)[C@H]2CCCN2C(=O)[C@H](NC(=O)[C@@H](NC(=O)[C@@H](NC(=O)[C@H](NC(=O)Cc2cc(F)cc(F)c2)C(C)C)[C@@H](C)O)C(C)C)C(C)C)[C@H](C)CC)[C@H](C)OC(=O)[C@H](C(C)C)NC1=O, the TGI (DU-145) is reported as 3.69 µM, the GI50 (DU-145; read-out: GI50) is reported as 1.84 µM and the CC50 (DU-145) is reported as 1.6 µM. The GI50 (LNCaP) was 1.65 µM, the TGI (LNCaP) was 3.14 µM and the CC50 (LNCaP) was 1.49 µM. It also gave a GI50 [1] of 0.692 µM, a GI50 ([1]; read-out: GI50) of 1.37 µM and a CC50 [1] of 0.426 µM. The GI50 [2] was 0.679 µM, the GI50 ([2]; read-out: GI50) was 0.889 µM and the CC50 [2] was 0.52 µM. It also gave a TGI (SK-BR-3) of 1.71 µM, a GI50 (SK-BR-3) of 1.27 µM and a CC50 (SK-BR-3) of 1.49 µM. The TGI (SK-MEL-28) was 2.93 µM, the GI50 (SK-MEL-28; read-out: GI50) was 2.34 µM and the CC50 (SK-MEL-28) was 1.4 µM. For the same compound, the LC50 (A549) was 1.12 µM, the TGI (A549) was 1.35 µM and the GI50 (A549; read-out: GI50) was 1.62 µM. It also gave a CC50 (K562) of 2.37 µM, a CC50 (PANC-1) of 2.46 µM and a CC50 (HT-29) of 0.556 µM. The GI50 (LoVo [3]) was 0.794 µM, the TGI (LoVo [3]) was 1.48 µM and the CC50 (LoVo [3]) was 2.2 µM. It also gave a GI50 (HeLa) of 1.41 µM, a TGI (HeLa) of 1.35 µM and a CC50 (HeLa) of 1.01 µM. For the same compound, the GI50 [5] was 2.02 µM, the LC50 (concentration giving 50% net cell kill) [5] was 1.29 µM and the TGI [5] was 2.96 µM.
